In ChEMBL document CHEMBL1799934, “Irreversible Nek2 kinase inhibitors with cellular activity” (J Med Chem, 2011):
Positions count from the first letter of the chain named. Activity calls are given as the source filed them. The calls are words filed in the database; no cut-off is given here.

Key:
[1] = biological target: T1, Serine/threonine-protein kinase Nek2 (Homo sapiens, UniProt P51955); assay: Inhibition of human Nek2 in using [gamma-32P] ATP
T1 sequence (P51955 whole entry): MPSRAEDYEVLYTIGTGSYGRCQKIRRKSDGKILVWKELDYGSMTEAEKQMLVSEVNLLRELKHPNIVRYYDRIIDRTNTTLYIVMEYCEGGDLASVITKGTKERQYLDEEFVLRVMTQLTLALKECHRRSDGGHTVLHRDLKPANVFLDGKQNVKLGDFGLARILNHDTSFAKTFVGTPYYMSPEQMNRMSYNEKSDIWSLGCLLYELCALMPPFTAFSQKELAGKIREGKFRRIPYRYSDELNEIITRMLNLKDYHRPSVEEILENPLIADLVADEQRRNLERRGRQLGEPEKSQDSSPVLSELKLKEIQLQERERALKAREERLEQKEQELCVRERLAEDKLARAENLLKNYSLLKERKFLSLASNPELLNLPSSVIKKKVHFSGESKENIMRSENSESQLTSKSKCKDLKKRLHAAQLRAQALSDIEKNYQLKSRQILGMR

A549 [2] = assay: Antimitotic activity in monastrol-arrested human A549 cells assessed as cells that exit mitosis arrest at 5 uM after 45 mins by immunofluorescence microscopic analysis; assay type: functional
[3] = biological target: Cyclin-dependent kinase 1/cyclin B1 (Homo sapiens, UniProt P06493); assay: Inhibition of human Cdk1/cyclinB using histone H1 as a substrate and [gamma-32P]ATP; assay type: protein-complex assay
[4] = biological target: Serine/threonine-protein kinase Nek2 (Homo sapiens, UniProt P51955, C22V); assay: Inhibition of human Nek2 C22V mutant using [gamma-32P] ATP
[5] = biological target: T2, Serine/threonine-protein kinase Nek2 (Homo sapiens) (UniProt P51955); assay: Induction of alkylation at Cys22 position of wild type human Nek2 kinase domain amino acid 1-271 at 500 nM by electrospray mass spectrometric analysis
T2 sequence (whole entry): T1 sequence (P51955 whole entry)
Method in brief: (§1)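 WT or C22V Nek2 kinase domain (50 nM) incubated with 500 nM inhibitor in PBS pH 7.4, 5% DMSO, 5 h at room temperature. Acidified to pH 3 with HCl, then LC-MS on a C18 protein column with acetonitrile/formic acid gradient and ESI detection. Spectra deconvoluted to single masses of protein and adducts.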

[6] = biological target: T2, Serine/threonine-protein kinase Nek2 (Homo sapiens); assay: Inhibition of human Nek2 at 5 uM using [gamma-32P] ATP
[7] = system: T3, Serine/threonine-protein kinase Nek2 (Homo sapiens), P51955 [C22V]; assay: Induction of alkylation at Cys22 position of human Nek2 C22V mutant kinase domain amino acid 1-271 at 500 nM by electrospray mass spectrometric analysis; method in brief: as §1
T3 sequence (whole entry): T1 sequence (P51955 whole entry) with C22V

Homo sapiens = species: Homo sapiens; assay: Ratio of IC50 for human Nek2 to IC50 for human Cdk1/cyclinB
Method in brief: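 Nek2 (WT kinase domain, 15 nM) pre-incubated with inhibitor for 30 min at room temperature in HEPES pH 7.5, MgCl2, EDTA, BSA with 100 μM ATP and 3% DMSO. β-casein and [γ-32P]ATP were then added for a 30-min reaction. Cdk1/cyclin B (2 nM) was run the same way but with 38 μM ATP and histone H1 as substrate. Phosphorylation was read from nitrocellulose spots. IC50s are means of three determinations.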

A549 [8] = assay: Induction of deffect in bipolar spindle assembly in human A549 cells at 5 uM after 30 mins in presence of Cdk1 inhibitor 19; assay type: functional, cell-based
Method in brief: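 A549 cells on poly-lysine coverslips grown 24 h, held in late G2 with 5 μM 19 for 20 h, then given 5 μM test compound plus 5 μM 19 for 30 min. Washed twice into compound-free media, then 10 μM MG132 for 1 h. Fixed and immunostained for spindles and chromosomes. Bipolar spindles quantified in >160 cells/condition, mean ± SD of 3 experiments.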

A549 [9] = assay: Reduction in total number of mitotic cells in human A549 cells at 5 uM after 30 mins in presence of Cdk1 inhibitor 19; assay type: functional, cell-based
A549 [10] = assay: Effect on chromosome congression in human A549 cells at 5 uM after 30 mins in presence of Cdk1 inhibitor 19; assay type: functional, cell-based

Chain of Cyclin-dependent kinase 1/cyclin B1 (P06493 whole entry): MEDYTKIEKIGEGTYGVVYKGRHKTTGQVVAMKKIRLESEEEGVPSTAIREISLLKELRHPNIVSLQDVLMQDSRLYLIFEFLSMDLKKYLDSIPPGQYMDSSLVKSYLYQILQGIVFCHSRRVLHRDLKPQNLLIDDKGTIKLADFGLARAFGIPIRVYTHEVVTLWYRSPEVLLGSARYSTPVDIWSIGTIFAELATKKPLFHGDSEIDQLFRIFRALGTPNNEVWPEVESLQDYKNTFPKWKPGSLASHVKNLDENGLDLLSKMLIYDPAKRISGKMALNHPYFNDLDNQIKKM
Chain of Cyclin-dependent kinase 1/cyclin B1 (P14635 whole entry, further chain): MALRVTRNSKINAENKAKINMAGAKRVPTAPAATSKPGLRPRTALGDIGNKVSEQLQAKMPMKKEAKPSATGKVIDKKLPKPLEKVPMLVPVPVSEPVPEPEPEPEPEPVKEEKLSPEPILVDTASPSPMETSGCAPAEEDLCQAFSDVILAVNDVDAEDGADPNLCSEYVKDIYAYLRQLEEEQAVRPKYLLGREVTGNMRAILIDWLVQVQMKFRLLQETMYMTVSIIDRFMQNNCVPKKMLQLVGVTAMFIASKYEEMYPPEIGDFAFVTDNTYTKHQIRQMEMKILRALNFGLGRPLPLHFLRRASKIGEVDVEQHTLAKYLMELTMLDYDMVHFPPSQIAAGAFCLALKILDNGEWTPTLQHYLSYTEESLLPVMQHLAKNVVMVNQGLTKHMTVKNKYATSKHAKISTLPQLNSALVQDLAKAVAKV
Chain of Serine/threonine-protein kinase Nek2 (Homo sapiens, UniProt P51955, C22V) (P51955 whole entry C22V, the tested form may be a part): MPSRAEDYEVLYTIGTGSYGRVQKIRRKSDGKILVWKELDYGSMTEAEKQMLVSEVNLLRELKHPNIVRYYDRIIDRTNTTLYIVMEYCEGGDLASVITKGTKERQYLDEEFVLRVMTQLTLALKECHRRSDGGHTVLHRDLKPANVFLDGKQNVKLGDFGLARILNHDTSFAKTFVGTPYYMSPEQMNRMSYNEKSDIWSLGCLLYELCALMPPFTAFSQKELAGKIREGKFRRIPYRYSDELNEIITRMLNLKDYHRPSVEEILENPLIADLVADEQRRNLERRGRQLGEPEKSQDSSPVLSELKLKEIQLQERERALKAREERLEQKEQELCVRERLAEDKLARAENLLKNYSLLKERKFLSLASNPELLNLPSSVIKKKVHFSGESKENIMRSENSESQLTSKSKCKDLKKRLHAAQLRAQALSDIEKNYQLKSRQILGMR

| SMILES | IC50 [1] [nM] | Activity (A549 [2]) [%] | IC50 [3] [nM] | other results |
| --- | --- | --- | --- | --- |
| CCc1nc(C)c(/C=C2\C(=O)Nc3ccc(C(=O)CCl)cc32)[nH]1 | 130 | 50 | 2500 | – |
| C#CC(=O)Nc1ccc2c(c1)/C(=C/c1ccc[nH]1)C(=O)N2 | 920 | 78 | 90 | IC50 [4]: 20000 nM; Activity [5]: Active; inhibition [6]: 80%; Activity [7]: inactive |
| C#CC(=O)Nc1ccc2c(c1)/C(=C/c1[nH]cnc1C)C(=O)N2 | 390 | 99 | < 1 | Ratio IC50 (Homo sapiens): 400 |
| Cc1nc[nH]c1/C=C1\C(=O)Nc2ccc(C(=O)CCl)cc21 | 20 | 100 | < 1 | – |
| O=C1Nc2ccc(C(=O)CCl)cc2/C1=C/c1ccc[nH]1 | < 6 | 98 | 10 | IC50 [4]: 14000 nM; Activity [5]: Active; inhibition [6]: 80%; Activity [7]: inactive |
| C#CC(=O)Nc1ccc2c(c1)/C(=C/c1[nH]c(CC)nc1C)C(=O)N2C | > 20000 | 0 | > 20000 | – |
| C#CC(=O)Nc1ccc2c(c1)/C(=C/c1cnc[nH]1)C(=O)N2 | 620 | 80 | < 1 | – |
| CC#CC(=O)Nc1ccc2c(c1)/C(=C/c1[nH]c(CC)nc1C)C(=O)N2 | – | 33 | > 20000 | – |
| CCc1nc(C)c(/C=C2\C(=O)N(C)c3ccc(C(=O)CCl)cc32)[nH]1.Cl | – | 0.9 | – | – |
| C#CC(=O)Nc1ccc2c(c1)/C(=C/c1[nH]c(CC)nc1C)C(=O)N2 | – | – | > 20000 | Activity (A549 [8]): inactive; Activity (A549 [9]): inactive; Activity (A549 [10]): inactive |
| CCc1nc(C)c(/C=C2\C(=O)Nc3ccc(C(C)=O)cc32)[nH]1 | > 20000 | 27 | 3600 | – |
| C=CC(=O)Nc1ccc2c(c1)/C(=C/c1ccc[nH]1)C(=O)N2 | – | – | – | inhibition [6]: inactive |
| O=C1Nc2ccc(C(=O)CCl)cc2/C1=C/c1cnc[nH]1 | 60 | 92 | < 1 | – |
